# Source: publication PMC3880595 (Journal of medicinal chemistry, 2013)
# Like-named read-outs stand apart in the source and are kept apart here. Positions of bridges follow the written chain, without caps; N, C: chain ends. Non-standard residues stand in square brackets, D forms with d. Residues, ends and D or L forms follow the SMILES beside them. Nle = CCCC[C@H](N)C(=O)O
# Key:
# MC1 receptor [1] = molecular target: T1, MC1 receptor (Mus musculus, UniProt Q01727); experiment: In vitro competitive binding assay against ^125I-; parameters: species or system murine
# T1 sequence (Q01727 whole entry): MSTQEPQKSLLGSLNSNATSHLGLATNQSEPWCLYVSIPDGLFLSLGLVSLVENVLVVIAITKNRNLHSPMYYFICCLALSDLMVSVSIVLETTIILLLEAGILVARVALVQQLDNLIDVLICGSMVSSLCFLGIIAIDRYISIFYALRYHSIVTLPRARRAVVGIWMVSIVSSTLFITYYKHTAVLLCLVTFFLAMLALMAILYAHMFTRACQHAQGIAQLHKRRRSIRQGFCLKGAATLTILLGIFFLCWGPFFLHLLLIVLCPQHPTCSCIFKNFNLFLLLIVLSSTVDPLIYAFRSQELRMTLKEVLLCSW
# In short: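 B16/F1 cells seeded at 2.5 × 10^5/well, grown overnight at 37 °C, then washed with binding medium (MEM, 25 mM HEPES pH 7.4, 0.2% BSA, 0.3 mM 1,10-phenanthroline). Incubated 2 h at 25 °C with ~30,000 cpm 125I-(Tyr2)-NDP-MSH plus test peptide at 10^-13 to 10^-6 M. Rinsed twice with ice-cold 0.2% BSA/0.01 M PBS (pH 7.4), lysed 5 min in 1 M NaOH, gamma-counted. Run in triplicate.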
# RP-HPLC capacity factor = format: physicochemical; conditions: chromatographic, Grace Vydac C-18, 20-min gradient of 16-26% acetonitrile in 20 mM HCl, 1 mL/min
# MC1 receptor [2] = molecular target: T1, MC1 receptor; conditions: read-out: MC1 receptor binding affinity; B16/F1 cells; cited from earlier work
Compound,IC50 (MC1 receptor [1]) [nM],Capacity factor (k') (RP-HPLC capacity factor),IC50 (MC1 receptor [2]) [nM]
CC(C)[C@H](NC(=O)[C@@H]1CCCN1C(=O)[C@H](CCCNC(=N)N)NC(=O)[C@H](CS)NC(=O)[C@H](Cc1c[nH]c2ccccc12)NC(=O)[C@H](CCCNC(=N)N)NC(=O)[C@@H](Cc1ccccc1)NC(=O)[C@H](Cc1c[nH]cn1)NC(=O)[C@H](CCC(=O)O)NC(=O)[C@H](CS)NC(=O)[C@H](CS)NC(=O)[C@H](CCCCN)NC(=O)[C@@H]1CC(=O)N[C@@H](CCCNC(=N)N)C(=O)N[C@@H](Cc2ccccc2)C(=O)N[C@@H](CC(=O)O)C(=O)N[C@H](Cc2ccc(O)cc2)C(=O)N1)C(N)=O [RFD-Lys-(Arg^11)CCMSH] (RFD[dY]DKCCEH[dF]RWCRPV-NH2; lactam N-5),0.82 ± 0.06,3.77,–
CCCC[C@@H]1NC(=O)[C@H](CCCNC(=N)N)NC(=O)C[C@@H](C(=O)N[C@@H](CCCCN)C(=O)N[C@@H](CS)C(=O)N[C@@H](CS)C(=O)N[C@@H](CCC(=O)O)C(=O)N[C@@H](Cc2c[nH]cn2)C(=O)N[C@H](Cc2ccccc2)C(=O)N[C@@H](CCCNC(=N)N)C(=O)N[C@@H](Cc2c[nH]c3ccccc23)C(=O)N[C@@H](CS)C(=O)N[C@@H](CCCNC(=N)N)C(=O)N2CCC[C@H]2C(=O)N[C@H](C(N)=O)C(C)C)NC(=O)[C@@H](Cc2ccc(O)cc2)NC(=O)[C@H](CC(=O)O)NC1=O [RNleD-Lys-(Arg^11)CCMSH] (R[Nle]D[dY]DKCCEH[dF]RWCRPV-NH2; lactam N-5),2.99 ± 0.26,4.36,–
"RGD-Lys-(Arg^11)CCMSH: cyclic RGD motif {Arg-Gly-Asp-DTyr-Asp} attached to [Cys^3,4,10, D-Phe^7, Arg^11]α-MSH3-13 peptide via a lysine linker (RGDYDKCCEHFRWCRPV; lactam cycle c[Arg1-Gly-Asp-dTyr-Asp5]; (Arg1 alpha-amine to Asp5 side-chain carboxyl); D-Tyr4; D-Phe11; C-terminal amide; Lys6 linker)",–,–,2.1

# Continued, in another order:
IC50 (MC1 receptor [1]) [nM],Capacity factor (k') (RP-HPLC capacity factor),Compound,IC50 (MC1 receptor [2]) [nM]
1.3 ± 0.36,2.19,"CC(C)[C@H](NC(=O)[C@@H]1CCCN1C(=O)[C@H](CCCNC(=N)N)NC(=O)[C@H](CS)NC(=O)[C@H](Cc1c[nH]c2ccccc12)NC(=O)[C@H](CCCNC(=N)N)NC(=O)[C@@H](Cc1ccccc1)NC(=O)[C@H](Cc1c[nH]cn1)NC(=O)[C@H](CCC(=O)O)NC(=O)[C@H](CS)NC(=O)[C@H](CS)NC(=O)[C@H](CCCCN)NC(=O)[C@@H]1CC(=O)N[C@@H](CCCNC(=N)N)C(=O)N[C@@H](CO)C(=O)N[C@@H](CC(=O)O)C(=O)N[C@H](Cc2ccc(O)cc2)C(=O)N1)C(N)=O [RSD-Lys-(Arg^11)CCMSH, c[Arg-Ser-Asp-DTyr-Asp]-Lys-Cys-Cys-Glu-His-DPhe-Arg-Trp-Cys-Arg-Pro-Val-NH2] (RSD[dY]DKCCEH[dF]RWCRPV-NH2; lactam N-5)",–
1.35 ± 0.08,–,CC(C)[C@H](NC(=O)[C@@H]1CCCN1C(=O)[C@H](CCCNC(=N)N)NC(=O)[C@H](CS)NC(=O)[C@H](Cc1c[nH]c2ccccc12)NC(=O)[C@H](CCCNC(=N)N)NC(=O)[C@@H](Cc1ccccc1)NC(=O)[C@H](Cc1c[nH]cn1)NC(=O)[C@H](CCC(=O)O)NC(=O)[C@H](CS)NC(=O)[C@H](CS)NC(=O)[C@H](CCCCN)NC(=O)[C@@H]1CC(=O)N[C@@H](CCCNC(=N)N)C(=O)N[C@H](Cc2ccccc2)C(=O)N[C@@H](CC(=O)O)C(=O)N[C@H](Cc2ccc(O)cc2)C(=O)N1)C(N)=O [RfD-Lys-(Arg^11)CCMSH] (R[dF]D[dY]DKCCEH[dF]RWCRPV-NH2; lactam N-5),–
